Test results: ChEMBL document CHEMBL1132360, “N-Substituted (2,3-dihydro-1,4-benzodioxin-2-yl)methylamine derivatives as D(2) antagonists/5-HT(1A) partial agonists with potential as atypical antipsychotic agents” (J Med Chem, 1999)

Assays:
[1] = molecular target: T1, 5-hydroxytryptamine receptor 1A (Rattus norvegicus, UniProt P19327); assay: Binding affinity towards 5-hydroxytryptamine 1A receptor from rat brain using [3H]-8-OH-DPAT as radioligand
T1 sequence (P19327 whole entry): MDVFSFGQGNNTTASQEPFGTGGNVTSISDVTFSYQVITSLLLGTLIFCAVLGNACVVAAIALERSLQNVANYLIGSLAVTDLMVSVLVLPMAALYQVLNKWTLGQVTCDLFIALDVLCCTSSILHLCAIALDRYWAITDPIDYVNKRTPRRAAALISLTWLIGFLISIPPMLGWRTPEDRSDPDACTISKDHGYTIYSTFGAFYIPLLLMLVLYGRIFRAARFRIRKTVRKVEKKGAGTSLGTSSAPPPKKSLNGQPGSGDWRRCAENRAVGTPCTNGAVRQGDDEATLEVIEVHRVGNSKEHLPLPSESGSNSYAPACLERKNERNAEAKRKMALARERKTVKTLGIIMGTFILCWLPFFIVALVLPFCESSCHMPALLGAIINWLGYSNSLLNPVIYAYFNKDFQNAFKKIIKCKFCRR

[2] = molecular target: T2, Adrenergic receptor alpha-1 (Homo sapiens, UniProt P35348+P25100+P35368); assay: Binding affinity towards Alpha-1 adrenergic receptor in human cortex membranes; type: cell membranes
T2 sequence (P35348 whole entry): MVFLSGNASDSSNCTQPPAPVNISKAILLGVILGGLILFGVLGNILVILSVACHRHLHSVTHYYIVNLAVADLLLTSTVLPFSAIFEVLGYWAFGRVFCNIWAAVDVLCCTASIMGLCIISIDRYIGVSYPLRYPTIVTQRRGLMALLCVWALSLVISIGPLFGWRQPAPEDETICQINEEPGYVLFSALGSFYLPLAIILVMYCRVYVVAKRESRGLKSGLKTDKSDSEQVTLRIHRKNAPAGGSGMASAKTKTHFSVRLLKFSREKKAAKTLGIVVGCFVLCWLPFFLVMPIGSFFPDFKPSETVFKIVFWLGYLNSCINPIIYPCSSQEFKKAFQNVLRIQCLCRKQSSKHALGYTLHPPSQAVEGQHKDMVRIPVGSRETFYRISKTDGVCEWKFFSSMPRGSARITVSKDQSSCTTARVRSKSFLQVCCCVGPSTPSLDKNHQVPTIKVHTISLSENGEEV
T2 sequence (P25100 whole entry): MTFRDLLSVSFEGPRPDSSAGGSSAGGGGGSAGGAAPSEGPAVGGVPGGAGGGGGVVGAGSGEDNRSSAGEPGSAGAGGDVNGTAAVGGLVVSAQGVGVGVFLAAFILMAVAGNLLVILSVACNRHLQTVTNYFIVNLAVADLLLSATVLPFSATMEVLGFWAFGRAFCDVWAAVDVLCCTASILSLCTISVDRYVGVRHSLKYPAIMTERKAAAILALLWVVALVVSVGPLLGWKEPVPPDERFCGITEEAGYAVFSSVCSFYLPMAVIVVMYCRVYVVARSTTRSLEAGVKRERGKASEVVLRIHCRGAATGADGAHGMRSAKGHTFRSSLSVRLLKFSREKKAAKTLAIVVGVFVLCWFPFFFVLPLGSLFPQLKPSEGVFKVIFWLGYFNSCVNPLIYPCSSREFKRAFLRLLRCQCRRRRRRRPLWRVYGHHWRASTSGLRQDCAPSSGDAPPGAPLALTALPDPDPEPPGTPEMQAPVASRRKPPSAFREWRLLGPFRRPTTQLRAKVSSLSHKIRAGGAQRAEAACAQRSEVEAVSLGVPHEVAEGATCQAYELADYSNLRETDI
T2 sequence (P35368 whole entry): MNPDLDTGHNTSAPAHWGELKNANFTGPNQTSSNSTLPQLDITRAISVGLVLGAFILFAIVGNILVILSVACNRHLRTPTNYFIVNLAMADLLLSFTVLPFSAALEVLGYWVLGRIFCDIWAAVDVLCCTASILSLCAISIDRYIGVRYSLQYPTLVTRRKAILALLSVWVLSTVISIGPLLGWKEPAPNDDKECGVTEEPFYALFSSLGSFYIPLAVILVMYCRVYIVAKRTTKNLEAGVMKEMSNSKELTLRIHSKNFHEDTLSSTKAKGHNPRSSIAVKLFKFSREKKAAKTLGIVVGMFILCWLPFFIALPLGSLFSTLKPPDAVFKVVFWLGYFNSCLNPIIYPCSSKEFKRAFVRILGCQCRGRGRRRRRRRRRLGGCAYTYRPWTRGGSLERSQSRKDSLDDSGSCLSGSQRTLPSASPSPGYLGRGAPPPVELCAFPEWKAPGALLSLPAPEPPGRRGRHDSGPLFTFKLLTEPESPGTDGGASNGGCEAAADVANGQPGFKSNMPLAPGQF

D(1A) dopamine receptor = D(1A) dopamine receptor (Homo sapiens, UniProt P21728); assay: The compound was tested for binding affinity against human Dopamine receptor D1
Chain of D(1A) dopamine receptor (P21728 whole entry): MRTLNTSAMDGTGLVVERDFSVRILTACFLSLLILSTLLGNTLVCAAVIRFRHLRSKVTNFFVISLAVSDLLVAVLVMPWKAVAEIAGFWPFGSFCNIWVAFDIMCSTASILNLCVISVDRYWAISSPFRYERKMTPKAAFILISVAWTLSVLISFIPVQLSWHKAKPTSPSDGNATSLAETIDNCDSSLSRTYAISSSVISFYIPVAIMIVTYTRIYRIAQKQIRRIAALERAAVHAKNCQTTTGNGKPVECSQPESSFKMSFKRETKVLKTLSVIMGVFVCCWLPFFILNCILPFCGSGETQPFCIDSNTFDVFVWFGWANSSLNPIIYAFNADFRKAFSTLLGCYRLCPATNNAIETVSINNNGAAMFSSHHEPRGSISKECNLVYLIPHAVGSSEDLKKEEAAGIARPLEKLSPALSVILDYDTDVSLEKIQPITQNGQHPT

Mus musculus = assay: Antagonistic activity against apomorphine induced climbing in the mouse after po administration; type: functional
Procedure, shortened: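 Male CD1 mice (20–25 g), groups of 10, dosed po with compound or vehicle ([…]) at set times before apomorphine 0.88 mg/kg sc. Each mouse placed in an inverted open-ended wire cage; climbing scored 0–2 at 10 and 20 min after apomorphine.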

[3] = molecular target: T3, Alpha-2A adrenergic receptor (Rattus norvegicus, UniProt P22909); assay: The compound was tested for binding affinity against alpha-2D adrenergic receptor
T3 sequence (P22909 whole entry): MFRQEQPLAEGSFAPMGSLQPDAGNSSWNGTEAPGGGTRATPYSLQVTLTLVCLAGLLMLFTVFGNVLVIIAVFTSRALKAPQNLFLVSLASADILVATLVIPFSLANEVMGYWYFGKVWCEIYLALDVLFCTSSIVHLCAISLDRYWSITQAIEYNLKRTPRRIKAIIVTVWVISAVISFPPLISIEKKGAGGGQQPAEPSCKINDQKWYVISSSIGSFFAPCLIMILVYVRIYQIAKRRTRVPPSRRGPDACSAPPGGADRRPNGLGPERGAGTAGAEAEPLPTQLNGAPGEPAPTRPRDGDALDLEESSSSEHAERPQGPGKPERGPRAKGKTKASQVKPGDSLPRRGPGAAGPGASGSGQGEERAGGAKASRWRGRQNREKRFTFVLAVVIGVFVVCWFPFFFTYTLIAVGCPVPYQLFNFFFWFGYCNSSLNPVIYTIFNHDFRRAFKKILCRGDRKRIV

D(3) dopamine receptor = D(3) dopamine receptor (Homo sapiens, UniProt P35462); assay: The compound was tested for binding affinity against human Dopamine receptor D3
Chain of D(3) dopamine receptor (P35462 whole entry): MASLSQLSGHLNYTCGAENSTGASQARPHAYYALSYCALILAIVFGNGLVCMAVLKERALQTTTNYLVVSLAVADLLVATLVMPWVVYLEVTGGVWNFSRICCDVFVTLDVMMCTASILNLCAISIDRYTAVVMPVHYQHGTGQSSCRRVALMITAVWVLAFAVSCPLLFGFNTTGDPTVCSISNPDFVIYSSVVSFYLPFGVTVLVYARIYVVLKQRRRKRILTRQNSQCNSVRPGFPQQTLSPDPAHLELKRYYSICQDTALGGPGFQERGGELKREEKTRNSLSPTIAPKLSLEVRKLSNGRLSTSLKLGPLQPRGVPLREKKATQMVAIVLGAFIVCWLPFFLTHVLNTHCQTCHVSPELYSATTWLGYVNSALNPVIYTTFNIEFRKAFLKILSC

D(1B) dopamine receptor = D(1B) dopamine receptor (Homo sapiens, UniProt P21918); assay: The compound was tested for binding affinity against human Dopamine receptor D5
Chain of D(1B) dopamine receptor (P21918 whole entry): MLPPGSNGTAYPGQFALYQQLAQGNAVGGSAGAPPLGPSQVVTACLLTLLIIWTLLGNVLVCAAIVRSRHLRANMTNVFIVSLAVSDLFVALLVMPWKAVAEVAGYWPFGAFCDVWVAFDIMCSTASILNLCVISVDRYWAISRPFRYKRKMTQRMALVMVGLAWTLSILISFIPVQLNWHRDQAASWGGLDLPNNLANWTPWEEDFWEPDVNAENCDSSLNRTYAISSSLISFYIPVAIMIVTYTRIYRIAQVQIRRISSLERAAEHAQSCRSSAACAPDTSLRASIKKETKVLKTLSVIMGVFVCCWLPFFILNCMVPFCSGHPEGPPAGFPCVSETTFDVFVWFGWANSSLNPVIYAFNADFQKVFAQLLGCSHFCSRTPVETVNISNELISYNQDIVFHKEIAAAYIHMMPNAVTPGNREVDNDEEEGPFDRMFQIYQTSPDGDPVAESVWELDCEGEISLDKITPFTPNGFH

[4] = molecular target: 5-hydroxytryptamine receptor 6 (Rattus norvegicus, UniProt P31388); assay: The compound was tested for binding affinity against 5-hydroxytryptamine 6 receptor
Chain of 5-hydroxytryptamine receptor 6 (P31388 whole entry): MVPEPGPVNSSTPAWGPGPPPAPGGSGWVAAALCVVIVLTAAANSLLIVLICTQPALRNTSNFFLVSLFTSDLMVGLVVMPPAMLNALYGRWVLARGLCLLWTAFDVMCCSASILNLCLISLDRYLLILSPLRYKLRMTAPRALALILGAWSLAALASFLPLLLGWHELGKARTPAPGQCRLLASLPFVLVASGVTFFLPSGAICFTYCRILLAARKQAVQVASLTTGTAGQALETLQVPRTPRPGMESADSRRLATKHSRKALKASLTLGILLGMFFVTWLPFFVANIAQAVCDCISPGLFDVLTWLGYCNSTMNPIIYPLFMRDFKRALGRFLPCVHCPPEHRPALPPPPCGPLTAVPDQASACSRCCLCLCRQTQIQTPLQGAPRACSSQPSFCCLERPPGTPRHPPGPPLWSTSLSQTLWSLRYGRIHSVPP

D(2) dopamine receptor = D(2) dopamine receptor (Homo sapiens, UniProt P14416); assay: The compound was tested for binding affinity against human Dopamine receptor D2L
Chain of D(2) dopamine receptor (P14416 whole entry): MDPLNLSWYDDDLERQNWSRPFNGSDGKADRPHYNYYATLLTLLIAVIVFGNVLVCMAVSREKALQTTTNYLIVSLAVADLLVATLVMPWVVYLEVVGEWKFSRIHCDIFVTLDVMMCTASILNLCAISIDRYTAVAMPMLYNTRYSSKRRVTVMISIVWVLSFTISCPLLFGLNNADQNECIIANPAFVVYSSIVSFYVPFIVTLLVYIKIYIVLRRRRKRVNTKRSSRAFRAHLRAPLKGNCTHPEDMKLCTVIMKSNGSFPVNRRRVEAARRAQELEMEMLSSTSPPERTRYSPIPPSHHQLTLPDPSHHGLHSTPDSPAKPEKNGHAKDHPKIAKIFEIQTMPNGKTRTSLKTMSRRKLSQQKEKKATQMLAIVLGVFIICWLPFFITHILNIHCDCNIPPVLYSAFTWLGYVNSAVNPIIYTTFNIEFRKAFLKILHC

COc1ccccc1N1CCC(CNCC2COc3ccc(Cl)cc3O2)CC1 (centres undefined)
Ki [1]: 22 nM
Ki [2]: 53 nM
Ki (D(1A) dopamine receptor): > 1000 nM
ED50 (Mus musculus): 5 mg/kg
Ki [3]: > 500 nM
Ki (D(3) dopamine receptor): 1.6 nM
Ki (D(1B) dopamine receptor): > 1000 nM
Ki [4]: > 500 nM
Ki (D(2) dopamine receptor): 13.2 nM
